Reference: ChEMBL document CHEMBL1145811, “Synthesis and antibacterial activity of a novel series of acylides: 3-O-(3-pyridyl)acetylerythromycin A derivatives” (J Med Chem, 2003)
≈ marks a conversion by molar mass, not a printed value.

Tests used:
Type in all cases: functional
Haemophilus influenzae [1] = assay: In vitro minimum inhibitory concentration for antibacterial activity against Haemophilus influenzae ATCC 33533 (ampicillin-resistant strain that produces beta-lactamase)
In short: (§1)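 Agar dilution MIC determined by the Japan Society of Chemotherapy standard method for aerobic bacteria.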

Staphylococcus aureus [2] = assay: In vitro minimum inhibitory concentration for antibacterial activity against erythromycin-susceptible strain Staphylococcus aureus […]
In short: (§2)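 MIC by agar dilution following the Japan Society of Chemotherapy standard method for aerobic bacteria. S. aureus 209P-JC and S. pneumoniae IID553 are erythromycin-susceptible strains.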

Streptococcus pneumoniae [3] = assay: In vitro minimum inhibitory concentration for antibacterial activity against Streptococcus pneumoniae 211 (MLSb-resistant strain encoded by the erm(B) gene); in short: as §1
Staphylococcus aureus [4] = assay: In vitro minimum inhibitory concentration for antibacterial activity against Staphylococcus aureus B1 (inducibly MLSb-resistant strain encoded by the erm(C) gene); in short: as §1
Staphylococcus aureus [5] = assay: In vitro minimum inhibitory concentration for antibacterial activity against Staphylococcus aureus SR138 (constitutively MLSb-resistant strain encoded by the erm(A) gene); in short: as §1
Streptococcus pneumoniae [6] = assay: In vitro minimum inhibitory concentration for antibacterial activity against erythromycin-susceptible strain Streptococcus pneumoniae IID553; in short: as §2
Streptococcus pneumoniae [7] = assay: In vitro minimum inhibitory concentration for antibacterial activity against Streptococcus pneumoniae 210 (efflux-resistant strain encoded by the mef(A) gene); in short: as §1
Haemophilus influenzae [8] = assay: In vitro minimum inhibitory concentration for antibacterial activity against Haemophilus influenzae ATCC 43095 (ampicillin-susceptible strain that does not produce beta-lactamase); in short: as §1

CC[C@H]1OC(=O)[C@H](C)[C@@H](OC(=O)Cc2ccccc2OC)[C@H](C)[C@@H](OC2O[C@H](C)C[C@H](N(C)C)[C@H]2O)[C@@](C)(OC)C[C@@H](C)C(=O)[C@H](C)[C@@H](O)[C@]1(C)O (stereo partly drawn)
MIC (Haemophilus influenzae [1]): 100 µg/mL (≈ 136 µM) | MIC (Staphylococcus aureus [2]): 3.13 µg/mL (≈ 4.24 µM) | MIC (Streptococcus pneumoniae [3]): > 100 µg/mL | MIC (Staphylococcus aureus [4]): 12.5 µg/mL (≈ 16.9 µM) | MIC (Staphylococcus aureus [5]): > 100 µg/mL | MIC (Streptococcus pneumoniae [6]): 1.56 µg/mL (≈ 2.11 µM) | MIC (Streptococcus pneumoniae [7]): 1.56 µg/mL (≈ 2.11 µM) | MIC (Haemophilus influenzae [8]): > 100 µg/mL

CC[C@H]1OC(=O)[C@H](C)[C@@H](OC(=O)Cc2ccncc2)[C@H](C)[C@@H](OC2O[C@H](C)C[C@H](N(C)C)[C@H]2O)[C@@]2(C)C[C@@H](C)[C@H](OC(=O)O2)[C@H](C)[C@H]2OC(=O)O[C@@]21C (stereo partly drawn)
MIC (Haemophilus influenzae [1]): 6.25 µg/mL (≈ 8.35 µM) | MIC (Staphylococcus aureus [2]): 0.2 µg/mL (≈ 0.267 µM) | MIC (Streptococcus pneumoniae [3]): > 100 µg/mL | MIC (Staphylococcus aureus [4]): 0.39 µg/mL (≈ 0.521 µM) | MIC (Staphylococcus aureus [5]): > 100 µg/mL | MIC (Streptococcus pneumoniae [6]): 0.05 µg/mL (≈ 0.0668 µM) | MIC (Streptococcus pneumoniae [7]): 0.2 µg/mL (≈ 0.267 µM) | MIC (Haemophilus influenzae [8]): 12.5 µg/mL (≈ 16.7 µM)

CC[C@H]1OC(=O)[C@H](C)[C@@H](OC(=O)Cc2cccnc2)[C@H](C)[C@@H](OC2O[C@H](C)C[C@H](N(C)C)[C@H]2O)[C@@](C)(O)C[C@@H](C)CN(C)[C@H](C)[C@@H](O)[C@]1(C)O (stereo partly drawn)
MIC (Haemophilus influenzae [1]): 1.56 µg/mL (≈ 2.2 µM) | MIC (Staphylococcus aureus [2]): 3.13 µg/mL (≈ 4.41 µM) | MIC (Streptococcus pneumoniae [3]): > 100 µg/mL | MIC (Staphylococcus aureus [4]): 6.25 µg/mL (≈ 8.8 µM) | MIC (Staphylococcus aureus [5]): > 100 µg/mL | MIC (Streptococcus pneumoniae [6]): 0.78 µg/mL (≈ 1.1 µM) | MIC (Streptococcus pneumoniae [7]): 0.78 µg/mL (≈ 1.1 µM) | MIC (Haemophilus influenzae [8]): 1.56 µg/mL (≈ 2.2 µM)

CC[C@H]1OC(=O)[C@H](C)[C@@H](OC(=O)Cc2cccnc2)[C@H](C)[C@@H](OC2O[C@H](C)C[C@H](N(C)C)[C@H]2O)[C@@](C)(O)C[C@@H](C)C(=O)[C@H](C)[C@@H](O)[C@]1(C)O (stereo partly drawn)
MIC (Haemophilus influenzae [1]): 12.5 µg/mL (≈ 18 µM) | MIC (Staphylococcus aureus [2]): 1.56 µg/mL (≈ 2.25 µM) | MIC (Streptococcus pneumoniae [3]): > 100 µg/mL | MIC (Staphylococcus aureus [4]): 6.25 µg/mL (≈ 8.99 µM) | MIC (Staphylococcus aureus [5]): > 100 µg/mL | MIC (Streptococcus pneumoniae [6]): 0.2 µg/mL (≈ 0.288 µM) | MIC (Streptococcus pneumoniae [7]): 0.78 µg/mL (≈ 1.12 µM) | MIC (Haemophilus influenzae [8]): 12.5 µg/mL (≈ 18 µM)

CC[C@H]1OC(=O)[C@H](C)[C@@H](OC(=O)Cc2ccccc2[N+](=O)[O-])[C@H](C)[C@@H](OC2O[C@H](C)C[C@H](N(C)C)[C@H]2O)[C@@](C)(OC)C[C@@H](C)C(=O)[C@H](C)[C@@H](O)[C@]1(C)O (stereo partly drawn)
MIC (Haemophilus influenzae [1]): 50 µg/mL (≈ 66.4 µM) | MIC (Staphylococcus aureus [2]): 0.39 µg/mL (≈ 0.518 µM) | MIC (Streptococcus pneumoniae [3]): > 100 µg/mL | MIC (Staphylococcus aureus [4]): 0.78 µg/mL (≈ 1.04 µM) | MIC (Staphylococcus aureus [5]): > 100 µg/mL | MIC (Streptococcus pneumoniae [6]): 0.2 µg/mL (≈ 0.266 µM) | MIC (Streptococcus pneumoniae [7]): 0.2 µg/mL (≈ 0.266 µM) | MIC (Haemophilus influenzae [8]): 50 µg/mL (≈ 66.4 µM)

CC[C@H]1OC(=O)[C@H](C)[C@@H](OC(=O)Cc2cccc(OC)c2)[C@H](C)[C@@H](OC2O[C@H](C)C[C@H](N(C)C)[C@H]2O)[C@@](C)(OC)C[C@@H](C)C(=O)[C@H](C)[C@@H](O)[C@]1(C)O (stereo partly drawn)
MIC (Haemophilus influenzae [1]): 25 µg/mL (≈ 33.9 µM) | MIC (Staphylococcus aureus [2]): 1.56 µg/mL (≈ 2.11 µM) | MIC (Streptococcus pneumoniae [3]): > 100 µg/mL | MIC (Staphylococcus aureus [4]): 3.13 µg/mL (≈ 4.24 µM) | MIC (Staphylococcus aureus [5]): > 100 µg/mL | MIC (Streptococcus pneumoniae [6]): 0.39 µg/mL (≈ 0.529 µM) | MIC (Streptococcus pneumoniae [7]): 0.39 µg/mL (≈ 0.529 µM) | MIC (Haemophilus influenzae [8]): 50 µg/mL (≈ 67.8 µM)

CC[C@H]1OC(=O)[C@H](C)[C@@H](OC(=O)Cc2cccnc2)[C@H](C)[C@@H](OC2O[C@H](C)C[C@H](N(C)C)[C@H]2O)[C@@](C)(OC)C[C@@H](C)/C(=N\O)[C@H](C)[C@@H](O)[C@]1(C)O (stereo partly drawn)
MIC (Haemophilus influenzae [1]): 12.5 µg/mL (≈ 17.3 µM) | MIC (Staphylococcus aureus [2]): 0.78 µg/mL (≈ 1.08 µM) | MIC (Streptococcus pneumoniae [3]): > 100 µg/mL | MIC (Staphylococcus aureus [4]): 1.56 µg/mL (≈ 2.15 µM) | MIC (Staphylococcus aureus [5]): > 100 µg/mL | MIC (Streptococcus pneumoniae [6]): 0.2 µg/mL (≈ 0.276 µM) | MIC (Streptococcus pneumoniae [7]): 0.39 µg/mL (≈ 0.539 µM) | MIC (Haemophilus influenzae [8]): 12.5 µg/mL (≈ 17.3 µM)

CC[C@H]1OC(=O)[C@H](C)[C@@H](OC2C[C@@](C)(OC)[C@@H](O)[C@H](C)O2)[C@H](C)[C@@H](OC2O[C@H](C)C[C@H](N(C)C)[C@H]2O)[C@@]2(C)C[C@@H](C)[C@H](OC(=O)O2)[C@H](C)[C@H]2OC(=O)O[C@@]21C (stereo partly drawn)
MIC (Haemophilus influenzae [1]): 1.56 µg/mL (≈ 1.98 µM) | MIC (Staphylococcus aureus [2]): 0.1 µg/mL (≈ 0.127 µM) | MIC (Streptococcus pneumoniae [3]): > 100 µg/mL | MIC (Staphylococcus aureus [4]): > 100 µg/mL | MIC (Staphylococcus aureus [5]): > 100 µg/mL | MIC (Streptococcus pneumoniae [6]): 0.1 µg/mL (≈ 0.127 µM) | MIC (Streptococcus pneumoniae [7]): 0.39 µg/mL (≈ 0.495 µM) | MIC (Haemophilus influenzae [8]): 1.56 µg/mL (≈ 1.98 µM)

CC[C@H]1OC(=O)[C@H](C)[C@@H](OC(=O)Cc2cccnc2)[C@H](C)[C@@H](OC2O[C@H](C)C[C@H](N(C)C)[C@H]2O)[C@@](C)(O)C[C@@H](C)[C@H](O)[C@H](C)[C@H]2OC(=O)O[C@@]21C (stereo partly drawn)
MIC (Haemophilus influenzae [1]): 6.25 µg/mL (≈ 8.65 µM) | MIC (Staphylococcus aureus [2]): 0.78 µg/mL (≈ 1.08 µM) | MIC (Streptococcus pneumoniae [3]): > 100 µg/mL | MIC (Staphylococcus aureus [4]): 0.78 µg/mL (≈ 1.08 µM) | MIC (Staphylococcus aureus [5]): > 100 µg/mL | MIC (Streptococcus pneumoniae [6]): 0.1 µg/mL (≈ 0.138 µM) | MIC (Streptococcus pneumoniae [7]): 0.2 µg/mL (≈ 0.277 µM) | MIC (Haemophilus influenzae [8]): 3.13 µg/mL (≈ 4.33 µM)

CC[C@H]1OC(=O)[C@H](C)[C@@H](OC(=O)CCc2cccc(OC)c2)[C@H](C)[C@@H](OC2O[C@H](C)C[C@H](N(C)C)[C@H]2O)[C@@](C)(OC)C[C@@H](C)C(=O)[C@H](C)[C@@H](O)[C@]1(C)O (stereo partly drawn)
MIC (Haemophilus influenzae [1]): 100 µg/mL (≈ 133 µM) | MIC (Staphylococcus aureus [2]): 3.13 µg/mL (≈ 4.16 µM) | MIC (Streptococcus pneumoniae [3]): > 100 µg/mL | MIC (Staphylococcus aureus [4]): 3.13 µg/mL (≈ 4.16 µM) | MIC (Staphylococcus aureus [5]): > 100 µg/mL | MIC (Streptococcus pneumoniae [6]): 0.78 µg/mL (≈ 1.04 µM) | MIC (Streptococcus pneumoniae [7]): 0.78 µg/mL (≈ 1.04 µM) | MIC (Haemophilus influenzae [8]): 100 µg/mL (≈ 133 µM)

CC[C@H]1OC(=O)[C@H](C)[C@@H](OC(=O)Cc2cccnc2)[C@H](C)[C@@H](OC2O[C@H](C)C[C@H](N(C)C)[C@H]2O)[C@@](C)(O)C[C@@H](C)[C@@H]2OC(=O)O[C@H]([C@H]2C)[C@]1(C)O (stereo partly drawn)
MIC (Haemophilus influenzae [1]): 6.25 µg/mL (≈ 8.65 µM) | MIC (Staphylococcus aureus [2]): 0.78 µg/mL (≈ 1.08 µM) | MIC (Streptococcus pneumoniae [3]): > 100 µg/mL | MIC (Staphylococcus aureus [4]): 1.56 µg/mL (≈ 2.16 µM) | MIC (Staphylococcus aureus [5]): > 100 µg/mL | MIC (Streptococcus pneumoniae [6]): 0.1 µg/mL (≈ 0.138 µM) | MIC (Streptococcus pneumoniae [7]): 0.39 µg/mL (≈ 0.54 µM) | MIC (Haemophilus influenzae [8]): 12.5 µg/mL (≈ 17.3 µM)
